Format in all cases: functional, cell-based
For one assay, the system named is MCF7. The assay is described as follows: Cytotoxicity against human MCF7 cells expressing estrogen receptor after 48 hrs by MTT assay. The note with it: MCF7, 48 h. The essentials: (§1)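 Adherent human tumor cells kept in DMEM with 10% FBS, penicillin and streptomycin, at 37 °C under 5% CO₂ and 85% humidity, and subcultured with trypsin-EDTA. Cells were seeded at 5000/well and compounds in DMSO were added 24 h later. After 48 h, medium was swapped for MTT (1 mg/mL final, serum-free phenol-red-free RPMI) for 4 h. Formazan was dissolved in 2-propanol and read at 550 nm against 690 nm reference.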
For orientation: Tetrazolium dyes change colour on reduction, which living cells bring about.

A further assay concerns HT-29. The assay is described as follows: Cytotoxicity against human HT-29 cells after 48 hrs by MTT assay. The note with it: HT-29, 48 h. The essentials: as §1
A further assay relates to PC-3. Description: Cytotoxicity against human PC3 cells after 48 hrs by MTT assay. The settings on record: PC-3, 48 h. Put shortly: as §1
For the next assay, the system named is LNCaP. Description: Cytotoxicity against human LNCAP cells expressing androgen receptor after 48 hrs by MTT assay. The essentials: as §1
A further assay deals with HCT-116. Description: Cytotoxicity against human HCT116 cells after 48 hrs by MTT assay. The settings on record: HCT-116, 48 h. The essentials: as §1
Assay [1] is described as follows: Cytotoxicity against human HRT18 cells after 48 hrs by MTT assay. The settings on record: HRT-18, 48 h. The essentials: as §1

Each structure is given as a SMILES string. ≈ marks a conversion by molar mass, not a printed value.

For orientation: IC50 means the concentration at which inhibition is half-maximal. A higher IC50 goes with lower potency. As for `C=C1C(=O)O[C@@H]2[C@H]3O[C@]3(C)CC/C=C(\C)[C@@H](OC(=O)CC(C)(C)O)C[C@@H]12`, the IC50 in the assay on MCF7 was greater than 40 µg/mL; in the assay on HT-29, 17.5 µg/mL (≈ 48 µM); in the assay with PC-3, 18.2 µg/mL (≈ 49.9 µM); in the assay on LNCaP, 34.2 µg/mL (≈ 93.8 µM); with HCT-116, 14.1 µg/mL (≈ 38.7 µM); in assay [1] it was 14.9 µg/mL (≈ 40.9 µM).
As for `C=C1C(=O)O[C@@H]2[C@H]3O[C@]3(C)CC/C=C(\C)[C@@H](OC(=O)CC(C)(O)CC)C[C@@H]12` (some centres undefined), the IC50 was greater than 40 µg/mL with MCF7; 11.7 µg/mL (≈ 30.9 µM) with HT-29; 15.7 µg/mL (≈ 41.5 µM) with PC-3; 30.2 µg/mL (≈ 79.8 µM) in the assay on LNCaP; 7.1 µg/mL (≈ 18.8 µM) in the assay on HCT-116; 8.75 µg/mL (≈ 23.1 µM) in assay [1].
On to `COc1cccc2c1C(=O)c1c(O)c3c(c(O)c1C2=O)C[C@@](O)(C(C)=O)C[C@@H]3O[C@H]1C[C@H](N)[C@H](O)[C@H](C)O1.Cl` [DAUNORUBICIN HYDROCHLORIDE], for which the half-maximal inhibitory concentration (IC50) with MCF7 came to 0.12 µg/mL; in the assay on HT-29, 0.072 µg/mL; in the assay on PC-3, 0.23 µg/mL; in the assay on LNCaP it was 0.011 µg/mL; in the assay with HCT-116 it was 0.28 µg/mL; in assay [1], 0.11 µg/mL.
For the compound `C=C1C(=O)O[C@@H]2[C@H]3O[C@]3(C)CC/C=C(\C)[C@@H](OC(=O)C(C)C(C)O)C[C@@H]12` (some centres undefined), the IC50 is greater than 40 µg/mL with MCF7; 11.7 µg/mL (≈ 32.1 µM) in the assay on HT-29; 11.3 µg/mL (≈ 31 µM) with PC-3; 25.4 µg/mL (≈ 69.7 µM) in the assay on LNCaP; 0.39 µg/mL (≈ 1.07 µM) in the assay on HCT-116; 13.4 µg/mL (≈ 36.8 µM) in assay [1].
